Results from ChEMBL document CHEMBL2010685, “Synthesis and biological evaluation of novel bifendate derivatives bearing 6,7-dihydro-dibenzo[c,e]azepine scaffold as potent P-glycoprotein inhibitors” (Eur J Med Chem, 2012).
The source made the active and inactive calls. No cut-off for these calls is given here.

Key:
[1] = Cytotoxicity against human K562/A02 cells expressing p-glycoprotein assessed as cell killing at 5 uM after 72 hrs by MTS assay; assay type: cell-based; details: k562/a02, 72 h
[2] = system: K562; assay: Cytotoxicity against human K562 cells assessed as cell killing at 5 uM after 72 hrs by MTS assay; assay type: cell-based; details: k562, 72 h
[3] = Cytotoxicity against human K562/A02 cells expressing p-glycoprotein after 72 hrs by MTS assay; assay type: functional, cell-based; details: K562/A02, 72 h
In short: (§1)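 K562 and K562/A02 cells (1 × 10⁴/well) seeded in RPMI-1640 and incubated 24 h. Exponentially growing cells then exposed to various compound concentrations for 72 h at 37 °C (5% CO₂, 95% humidity). MTS added for 3 h more, absorbance read at 490 nm. IC₅₀ from dose-response curves, mean of triplicate experiments.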

[4] = system: K562; assay: Cytotoxicity against human K562 cells after 72 hrs by MTS assay; assay type: functional, cell-based; details: K562, 72 h; in short: as §1
[5] = system: K562; assay: Ratio of IC50 for human K562/A02 cells expressing p-glycoprotein to IC50 for human K562 cells; assay type: functional
[6] = system: K562; assay: Induction of adriamycin accumulation in human K562 cells at 0.3 to 10 uM by flow cytometry; assay type: functional, cell-based
In short: (§2)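 Rh123 or adriamycin (0.5) then added for 30 min. Stopped with ice-cold PBS and centrifugation, washed three times in ice-cold PBS, analysed by flow cytometry. Fluorescence expressed as fold of 0.1% DMSO control; three independent experiments.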

[7] = system: K562/A02; assay: Reversal of p-glycoprotein-mediated multidrug-resistant in human K562/A02 cells assessed as increase of adriamycin-induced cytotoxic effect at 5 uM after 72 hrs by MTS assay; assay type: cell-based
In short: (§3)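 Viability by MTS assay. Survival rate expressed as percent growth relative to untreated control, mean ± S.D. of three independent experiments.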

[8] = Reversal of p-glycoprotein-mediated multidrug-resistant in human K562/A02 cells assessed as increase of adriamycin-induced cytotoxic effect at 10 uM treated 24 hrs before adriamycin challenge followed by drug washout by MTS assay
[9] = Reversal of p-glycoprotein-mediated multidrug-resistant in human K562/A02 cells assessed as increase of adriamycin-induced cytotoxic effect at 10 uM treated for 24 hrs followed by adriamycin treated 6 hrs after drug washout by MTS assay
[10] = Reversal of p-glycoprotein-mediated multidrug-resistant in human K562/A02 cells assessed as increase of adriamycin-induced cytotoxic effect at 10 uM treated for 24 hrs followed by adriamycin treated 12 hrs after drug washout by MTS assay
[11] = Reversal of p-glycoprotein-mediated multidrug-resistant in human K562/A02 cells assessed as increase of adriamycin-induced cytotoxic effect at 10 uM treated for 24 hrs followed by adriamycin treated 24 hrs after drug washout by MTS assay; details: K562/A02, 24 h
[12] = target: T1, ATP-dependent translocase ABCB1 (Homo sapiens, UniProt P08183); assay: Inhibition of p-glycoprotein in human K562/A02 cells assessed as accumulation of rhodamine 123 by flow cytometry; assay type: cell-based; in short: as §2
[13] = system: K562; assay: Induction of rhodamine 123 accumulation in human K562 cells at 0.3 to 10 uM by flow cytometry; assay type: functional, cell-based; in short: as §2
[14] = target: T1, ATP-dependent translocase ABCB1; assay: Inhibition of p-glycoprotein in human K562/A02 cells assessed as accumulation of adriamycin by flow cytometry; assay type: cell-based; in short: as §2
[15] = target: T1, ATP-dependent translocase ABCB1; assay: Inhibition of p-glycoprotein-mediated rhodamine 123 efflux in human K562/A02 cells after 60 mins by fluorescence microscopic analysis; assay type: cell-based; details: k562/a02, 1 h
[16] = target: T1, ATP-dependent translocase ABCB1; assay: Inhibition of p-glycoprotein-mediated rhodamine 123 efflux in human K562/A02 cells at 2.5 uM after 60 mins by fluorescence microscopic analysis; assay type: cell-based; details: k562/a02, 1 h
[17] = system: K562/A02; assay: Reversal of p-glycoprotein-mediated multidrug-resistant in human K562/A02 cells assessed as increase of adriamycin-induced cytotoxic effect at 2.5 uM after 72 hrs by MTS assay; assay type: cell-based; in short: as §3
[18] = system: K562/A02; assay: Reversal of p-glycoprotein-mediated multidrug-resistant in human K562/A02 cells assessed as increase of adriamycin-induced cytotoxic effect at 1.25 uM after 72 hrs by MTS assay; assay type: cell-based; in short: as §3
[19] = Cytotoxicity against human K562/A02 cells expressing p-glycoprotein assessed as cell survival rate at 1.25 uM after 72 hrs by MTS assay; assay type: cell-based; details: read-out: Activity
[20] = system: K562/A02; assay: Reversal of p-glycoprotein-mediated multidrug-resistant in human K562/A02 cells assessed as increase of adriamycin-induced cytotoxic effect after 72 hrs by MTS assay; assay type: cell-based; in short: as §3
[21] = system: K562; assay: Potentiation of adriamycin-induced cytotoxic effect in human K562 cells assessed as cell survival rate at 1.25 to 5 uM after 72 hrs by MTS assay; assay type: functional, cell-based; in short: as §3
[22] = target: T1, ATP-dependent translocase ABCB1; assay: Inhibition of p-glycoprotein mRNA expression in human K562/A02 cells at 5 uM after 72 hrs by RT-PCR analysis; assay type: functional, cell-based; details: k562/a02, 72 h
[23] = target: T1, ATP-dependent translocase ABCB1; assay: Inhibition of p-glycoprotein protein expression in human K562/A02 cells at 5 uM after 72 hrs by Western blot analysis; assay type: functional, cell-based; details: k562/a02, 72 h
[24] = Reversal of p-glycoprotein-mediated multidrug-resistant in human K562/A02 cells assessed as increase of adriamycin-induced cytotoxic effect at 2.5 uM treated 24 hrs before adriamycin challenge followed by drug washout by MTS assay; assay type: cell-based
[25] = Reversal of p-glycoprotein-mediated multidrug-resistant in human K562/A02 cells assessed as increase of adriamycin-induced cytotoxic effect at 2.5 uM treated for 24 hrs followed by adriamycin treated 6 hrs after drug washout by MTS assay; assay type: cell-based
[26] = Reversal of p-glycoprotein-mediated multidrug-resistant in human K562/A02 cells assessed as increase of adriamycin-induced cytotoxic effect at 2.5 uM treated for 24 hrs followed by adriamycin treated 12 hrs after drug washout by MTS assay; assay type: cell-based
[27] = Reversal of p-glycoprotein-mediated multidrug-resistant in human K562/A02 cells assessed as increase of adriamycin-induced cytotoxic effect at 2.5 uM treated for 24 hrs followed by adriamycin treated 24 hrs after drug washout by MTS assay; assay type: cell-based; details: K562/A02, 24 h
[28] = Induction of ATPase activity of p-glycoprotein at 40 uM by luminescence assay relative to control
[29] = target: T1, ATP-dependent translocase ABCB1; assay: Inhibition of p-glycoprotein in human K562/A02 cells assessed as accumulation of rhodamine 123 at 10 uM by flow cytometry relative to control; assay type: cell-based; details: k562/a02, 10 µM; in short: as §2
[30] = Induction of ATPase activity of p-glycoprotein at 200 uM by luminescence assay relative to control

T1 sequence (P08183 whole entry): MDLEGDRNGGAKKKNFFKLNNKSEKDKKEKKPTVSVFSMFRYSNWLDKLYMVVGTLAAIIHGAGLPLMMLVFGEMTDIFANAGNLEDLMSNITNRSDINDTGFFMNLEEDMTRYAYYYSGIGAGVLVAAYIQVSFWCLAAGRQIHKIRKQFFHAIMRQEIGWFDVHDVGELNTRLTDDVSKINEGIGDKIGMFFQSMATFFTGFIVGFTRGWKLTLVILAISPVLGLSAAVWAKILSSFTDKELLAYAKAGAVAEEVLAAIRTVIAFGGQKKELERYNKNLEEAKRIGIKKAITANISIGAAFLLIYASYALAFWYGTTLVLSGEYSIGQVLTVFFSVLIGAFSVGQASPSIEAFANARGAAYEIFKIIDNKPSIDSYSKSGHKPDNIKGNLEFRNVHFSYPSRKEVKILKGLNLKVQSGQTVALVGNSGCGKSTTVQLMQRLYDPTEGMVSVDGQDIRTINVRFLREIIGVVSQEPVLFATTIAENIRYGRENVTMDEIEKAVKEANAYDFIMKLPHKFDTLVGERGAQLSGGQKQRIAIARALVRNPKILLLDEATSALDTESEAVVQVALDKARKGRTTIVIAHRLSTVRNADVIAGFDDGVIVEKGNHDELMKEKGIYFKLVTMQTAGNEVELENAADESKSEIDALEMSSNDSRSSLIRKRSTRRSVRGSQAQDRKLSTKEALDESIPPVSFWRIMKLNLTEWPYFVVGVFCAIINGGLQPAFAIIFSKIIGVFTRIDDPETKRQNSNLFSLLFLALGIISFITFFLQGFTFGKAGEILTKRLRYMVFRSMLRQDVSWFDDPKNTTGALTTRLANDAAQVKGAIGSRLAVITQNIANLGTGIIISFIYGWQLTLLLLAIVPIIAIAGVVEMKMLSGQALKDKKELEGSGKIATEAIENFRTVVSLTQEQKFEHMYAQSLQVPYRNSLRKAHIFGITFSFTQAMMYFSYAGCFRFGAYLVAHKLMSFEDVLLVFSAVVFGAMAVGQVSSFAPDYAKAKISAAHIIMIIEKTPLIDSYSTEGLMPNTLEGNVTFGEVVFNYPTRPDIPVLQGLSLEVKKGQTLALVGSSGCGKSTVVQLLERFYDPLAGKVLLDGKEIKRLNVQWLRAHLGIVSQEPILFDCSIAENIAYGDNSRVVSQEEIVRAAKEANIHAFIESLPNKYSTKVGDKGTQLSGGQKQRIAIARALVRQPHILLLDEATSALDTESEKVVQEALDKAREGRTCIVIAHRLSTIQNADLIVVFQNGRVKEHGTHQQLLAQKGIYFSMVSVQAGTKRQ

| Molecule | Activity [1] | Activity [2] | IC50 [3] | IC50 [4] | further results |
| --- | --- | --- | --- | --- | --- |
| COc1cc2c(c3c1OCO3)-c1c(cc(OC)c3c1OCO3)CN(CCO)C2 | 10% | 10% | > 200 µM | > 200 µM | – |
| CCN1Cc2cc(OC)c3c(c2-c2c(cc(OC)c4c2OCO4)C1=O)OCO3 | – | – | > 100 µM | > 100 µM | – |
| COc1cc2c(c3c1OCO3)-c1c(cc(OC)c3c1OCO3)CN(c1ccccc1)C2 | – | – | > 100 µM | > 100 µM | – |
| COC(=O)CN1Cc2cc(OC)c3c(c2-c2c(cc(OC)c4c2OCO4)C1)OCO3 | – | – | > 100 µM | > 100 µM | – |
| COc1cccc2c1C(=O)c1c(O)c3c(c(O)c1C2=O)C[C@@](O)(C(=O)CO)C[C@@H]3O[C@H]1C[C@H](N)[C@H](O)[C@H](C)O1 [DOXORUBICIN] | – | – | 46.7 µM | – | Ratio IC50 [5]: 108 |
| COc1ccc(CCN(C)CCCC(C#N)(c2ccc(OC)c(OC)c2)C(C)C)cc1OC (stereo unspecified) | – | – | – | – | Activity [6]: inactive; Activity [7]: > 50%; IC50 [8]: 12.9 µM; IC50 [9]: 26.1 µM; IC50 [10]: 51.1 µM; IC50 [11]: 51.4 µM; inhibition (INH) [12]: Dose-dependent effect; Activity [13]: inactive; inhibition (INH) [14]: Dose-dependent effect |
| COc1cc2c(c3c1OCO3)-c1c(cc(OC)c3c1OCO3)CN(CCc1ccc3c(c1)OCO3)C2 | 10% | 10% | 46.9 µM | 53.7 µM | Activity [6]: inactive; inhibition (INH) [15]: Dose-dependent effect; inhibition (INH) [16]: Active; Activity [17]: 8%; Activity [18]: 30%; viability at 72 h, 1.25 µM [19]: 98%; Activity [7]: 6%; Activity [20]: Dose-dependent effect; Activity [21]: inactive; inhibition (INH) [22]: Not Active; inhibition (INH) [23]: Not Active; IC50 [24]: 1.78 µM; IC50 [25]: 2.47 µM; IC50 [26]: 5.03 µM; IC50 [27]: 10.3 µM; RLU [28]: 283000; fold change (FC) [29]: 11.2; inhibition (INH) [12]: Dose-dependent effect; Activity [13]: inactive; inhibition (INH) [14]: Dose-dependent effect |
| CCCCN1Cc2cc(OC)c3c(c2-c2c(cc(OC)c4c2OCO4)C1)OCO3 | – | – | > 100 µM | 77.5 µM | – |
| COc1cc2c(c3c1OCO3)-c1c(cc(OC)c3c1OCO3)C(=O)N(Cc1ccccc1)C2 | – | – | 53.4 µM | 43.5 µM | – |
| COc1cc2c(c3c1OCO3)-c1c(cc(OC)c3c1OCO3)CN(C)C2 | 10% | 10% | 107 µM | 140 µM | – |
| CCN1Cc2cc(OC)c3c(c2-c2c(cc(OC)c4c2OCO4)C1)OCO3 | 10% | 10% | 117 µM | 125 µM | – |
| COC(=O)CN1Cc2cc(OC)c3c(c2-c2c(cc(OC)c4c2OCO4)C1=O)OCO3 | – | – | > 100 µM | > 100 µM | – |
| CCCN1Cc2cc(OC)c3c(c2-c2c(cc(OC)c4c2OCO4)C1)OCO3 | 10% | 10% | 87.6 µM | 106 µM | – |
| COc1cc2c(c3c1OCO3)-c1c(cc(OC)c3c1OCO3)CN(CCc1ccccc1)C2 | 10% | 10% | 34.1 µM | 45.4 µM | Activity [17]: Active; inhibition (INH) [22]: Not Active; inhibition (INH) [23]: Not Active; fold change (FC) [29]: 10.1; inhibition (INH) [12]: Dose-dependent effect; Activity [13]: inactive |
| COc1cc2c(c3c1OCO3)-c1c(cc(OC)c3c1OCO3)CN(Cc1ccccc1)C2 | 10% | 10% | 112 µM | > 200 µM | inhibition (INH) [22]: Not Active; inhibition (INH) [23]: Not Active; inhibition (INH) [29]: Active; inhibition (INH) [12]: Dose-dependent effect; Activity [13]: inactive |
| SODIUM ORTHOVANAD | – | – | – | – | RLU [30]: 282000 |
| CCCCN1Cc2cc(OC)c3c(c2-c2c(cc(OC)c4c2OCO4)C1=O)OCO3 | – | – | 44.6 µM | 41.7 µM | – |
| COC(=O)c1cc(OC)c2c(c1-c1c(C(=O)OC)cc(OC)c3c1OCO3)OCO2 [BIFENDATE] | – | – | – | – | fold change (FC) [29]: 1.2 |
